Source: ChEMBL document CHEMBL1148965, “Cytotoxic and other metabolites of Aspergillus inhabiting the rhizosphere of Sonoran desert plants” (J Nat Prod, 2004)
pIC50: −log10 of the molar value. The source made the active and inactive calls. No cut-off for these calls is given here.

What was measured:
[1] = test system: SF-268; experiment: Cytotoxicity against human SF268 cells at 10 ug/mL by MTT assay; format: functional, cell-based
[2] = Cytotoxicity against human WI38 cells at 10 ug/mL by MTT assay; format: cell-based; settings: wi-38
[3] = test system: MIA PaCa-2; experiment: Cytotoxicity against human MIAPaCa2 cells at 10 ug/mL by MTT assay; format: functional, cell-based
[4] = test system: MCF7; experiment: Cytotoxicity against human MCF7 cells at 10 ug/mL by MTT assay; format: functional, cell-based
[5] = test system: NCI-H460; experiment: Cytotoxicity against human NCI-H460 cells at 10 ug/mL by MTT assay; format: functional, cell-based
[6] = test system: MIA PaCa-2; experiment: Cytotoxicity against human MIAPaCa2 cells by MTT assay; format: functional, cell-based
Summary of the method: (§1)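 Cells were exposed to DMSO-dissolved samples for 72 h in RPMI-1640 with 10% fetal bovine serum. Viability was read by tetrazolium (MTT) colorimetry. IC50 was taken as the concentration giving 50% inhibition of cell proliferation/survival. WI-38 are normal human primary fibroblasts.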

[7] = test system: MCF7; experiment: Cytotoxicity against human MCF7 cells by MTT assay; format: functional, cell-based; summary of the method: as §1
[8] = test system: SF-268; experiment: Cytotoxicity against human SF268 cells by MTT assay; format: functional, cell-based; summary of the method: as §1
[9] = test system: NCI-H460; experiment: Cytotoxicity against human NCI-H460 cells by MTT assay; format: functional, cell-based; summary of the method: as §1
[10] = Cytotoxicity against human WI38 cells by MTT assay; format: cell-based; settings: WI-38; summary of the method: as §1

Row | Compound | Activity [1] | Activity [2] | Activity [3] | Activity [4] | Activity [5] | pIC50 [6] | pIC50 [7] | pIC50 [8] | pIC50 [9] | pIC50 [10]
1 | COCC(C)C1(O)OC(=O)C=C1OC (stereo not given) | inactive | Non-toxic | inactive | inactive | inactive | – | – | – | – | –
2 | C[C@H]1CCC/C=C/C(=O)c2c(O)cc(O)cc2CC(=O)O1 [DEHYDROCURVULARIN] | – | – | – | – | – | 5.72 | 5.89 | 5.60 | 5.96 | 5.44
3 | C[C@H]1CCCC(O)CC(=O)c2c(O)cc(O)cc2CC(=O)O1 (stereo not given in full) | – | – | – | – | – | 5.48 | 5.70 | 5.39 | 5.68 | 4.94
4 | COC1=CC(=O)OC1(O)C(C)C (stereo not given) | inactive | Non-toxic | inactive | inactive | inactive | – | – | – | – | –
5 | C=CC(C)(C)c1[nH]c2ccccc2c1C1=C(O)C(=O)C(c2c[nH]c3ccccc23)=C(CC=C(C)C)C1=O [TERREQUINONE A] | – | – | – | – | – | 5.27 | 5.17 | 4.86 | 5.25 | –
6 | CC/C=C/C=C/[C@]1(C)OC(CC(C)O)=CC1=O (stereo not given in full) [TERREFURANONE] | inactive | Non-toxic | inactive | inactive | inactive | – | – | – | – | –
7 | C=C(C)C1(O)OC(=O)C=C1OC (stereo not given) [PENICILLIC ACID] | – | – | – | – | – | 5.10 | 4.89 | 4.70 | 5.24 | 4.24
8 | COC1CCC[C@H](C)OC(=O)Cc2cc(O)cc(O)c2C(=O)C1 (stereo not given in full) | – | – | – | – | – | 5.92 | 6.22 | 6.05 | 6.05 | 5.77
9 | C=CC(C)(C)[C@]12CC3C(=O)Nc4ccccc4C(=O)N3[C@H]1N(C(C)=O)c1ccccc12 (stereo not given in full) | inactive | Non-toxic | inactive | inactive | inactive | – | – | – | – | –
10 | C/C=C/C1=CC(=O)[C@](C)(/C=C/C=C/CC)O1 | – | – | – | – | – | 5.20 | 4.93 | 5.17 | 5.26 | –
11 | COc1cccc2c1C(=O)c1c(O)c3c(c(O)c1C2=O)C[C@@](O)(C(=O)CO)C[C@@H]3O[C@H]1C[C@H](N)[C@H](O)[C@H](C)O1 [DOXORUBICIN] | – | – | – | – | – | – | – | – | 8.00 | 6.52
12 | COC1=CC(=O)C[C@](C)(O)[C@H]1O (relative stereo) | inactive | Non-toxic | inactive | inactive | inactive | – | – | – | – | –
